Data on three compounds can be found in ChEMBL document CHEMBL3421533, “The Discovery of Orally Bioavailable Tyrosine Threonine Kinase (TTK) Inhibitors: 3-(4-(heterocyclyl)phenyl)-1H-indazole-5-carboxamides as Anticancer Agents” (J Med Chem, 2015).

A short description of series [1]: AUCinfinity in Sprague-Dawley rat at 5 mg/kg, po by LC-MS/MS analysis. To be noted: plasma. On the set-up: time infinity, dose 5 mg/kg, route oral. The series is classed as ADME, organism-based.
The nature of series [2]: AUCinfinity in Sprague-Dawley rat at 1 mg/kg, iv by LC-MS/MS analysis. The series is classed as ADME, organism-based. Set-up: time infinity, dose 1 mg/kg, route intravenous. The settings on record: plasma.
Series [3] has as its target T1, Dual specificity protein kinase TTK (Homo sapiens, UniProt P33981).
T1 sequence (P33981 whole entry): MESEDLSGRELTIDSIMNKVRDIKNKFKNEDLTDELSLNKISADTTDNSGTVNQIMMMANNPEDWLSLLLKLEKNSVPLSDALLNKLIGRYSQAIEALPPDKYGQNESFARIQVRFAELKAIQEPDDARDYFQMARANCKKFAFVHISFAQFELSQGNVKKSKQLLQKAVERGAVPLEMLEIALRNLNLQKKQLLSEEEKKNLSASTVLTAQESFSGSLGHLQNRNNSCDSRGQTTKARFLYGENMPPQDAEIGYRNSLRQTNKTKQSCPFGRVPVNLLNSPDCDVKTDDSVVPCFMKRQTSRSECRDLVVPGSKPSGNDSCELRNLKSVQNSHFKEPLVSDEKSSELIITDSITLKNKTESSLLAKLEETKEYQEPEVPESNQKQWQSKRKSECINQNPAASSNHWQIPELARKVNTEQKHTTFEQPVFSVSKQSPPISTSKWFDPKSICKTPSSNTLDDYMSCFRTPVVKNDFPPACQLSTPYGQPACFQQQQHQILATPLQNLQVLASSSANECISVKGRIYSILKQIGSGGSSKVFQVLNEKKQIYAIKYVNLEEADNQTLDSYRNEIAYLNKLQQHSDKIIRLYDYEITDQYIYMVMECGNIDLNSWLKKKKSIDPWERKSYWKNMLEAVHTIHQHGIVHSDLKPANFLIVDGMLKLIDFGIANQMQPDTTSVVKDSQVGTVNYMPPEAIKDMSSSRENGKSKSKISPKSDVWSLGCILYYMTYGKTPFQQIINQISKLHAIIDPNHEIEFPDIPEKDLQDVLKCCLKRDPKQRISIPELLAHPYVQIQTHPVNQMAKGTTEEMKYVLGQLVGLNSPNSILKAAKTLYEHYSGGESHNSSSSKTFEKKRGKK
In words: Inhibition of amino terminal GST-fused full length human TTK using His6-SUMO-TTK-N as substrate preincubated for 15 mins prior to ATP addition by indirect ELISA detection system. In general terms: An ELISA detects its analyte on a solid surface through an enzyme-linked reagent.

In series [4] the test system is Mus musculus. As to the kind of experiment: Cmax in athymic CD1 nude mouse at 10 mg/kg, po by LC-MS/MS analysis. The series is classed as ADME, organism-based. Set-up: dose 10 mg/kg, route oral. To be noted: in vivo.
Series [5] in a line: Toxicity in po dosed athymic CD1 nude mouse assessed as body weight loss in excess 20% and deemed moribund administered as qd for 21 days measured 3 times per week during compound dosing. It counts as organism-based. To be noted: in vivo.
A short description of series [6]: Half life in Sprague-Dawley rat at 1 mg/kg, iv by LC-MS/MS analysis. It counts as ADME, organism-based. Set-up: dose 1 mg/kg, route intravenous. To be noted: in vivo.
A further series has as its system MDA-MB-468. As to the kind of experiment: Cytotoxicity against human MDA-MB-468 cells after 5 days by sulforhodamine B assay. The series is classed as functional. In a few lines: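 Cancer lines were seeded at 800–6000 cells per well according to growth rate, 24 h before compound overlay. After culture, cells were fixed in situ and stained with sulforhodamine B. GI50 values were derived by curve fitting.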
Background: In SRB staining, fixed cells bind dye roughly in proportion to their protein.

Series [7] in a line: Cytotoxicity against human OVCAR3 cells after 5 days by sulforhodamine B assay. The series is classed as functional, OVCAR-3.
Series [8] in a line: Clearance in Sprague-Dawley rat at 1 mg/kg, iv by LC-MS/MS analysis. The series is classed as ADME, organism-based. Set-up: dose 1 mg/kg, route intravenous. The settings on record: in vivo.
Series [9] deals with Aurora kinase B/Inner centromere protein (Homo sapiens, UniProt Q96GD4). In words: Inhibition of AURKB/INCENP (unknown origin) preincubated for 15 mins prior to ATP addition by FRET-based homogenous assay. It counts as protein-complex assay. A digest of the protocol: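 The enzyme was AURKB/INCENP in a FRET-based homogeneous assay run to kit specifications, with ATP at 128 μM. […] Each IC50 came from a single determination, reported with its standard fitting error.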

The nature of series [10]: Antitumor activity against human HCT116 cells xenografted in athymic CD1 nude mouse assessed as tumor growth inhibition at 100 mg/kg, po qd administered for 21 days measured 3 times per week during compound dosing relative to vehicle-treated control. The series is classed as functional. To be noted: HCT-116, 504 h, read-out: TGI. In a few lines:
(§1)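 HCT116 cells (5 million) were injected subcutaneously into the right flank of 6–8 week old female athymic CD-1 nude mice. At a mean tumor volume of 80–120 mm³, mice were randomized (n = 8). Dosing was oral, daily for 21 days, in 10% NMP/40% PEG400/50% DI water, at the MTD and ~2/3 MTD. Tumors were measured three times weekly, volume x²y/2, and TGI was taken against vehicle.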
In general terms: Xenograft models place foreign cells or tissue in a host animal.

A short description of series [11]: Oral bioavailability in Sprague-Dawley rat at 5 mg/kg by LC-MS/MS analysis. The series is classed as ADME, organism-based. To be noted: in vivo.
The target of the next series is Cytochrome P450 3A4 (Homo sapiens, UniProt P08684). As to the kind of experiment: Inhibition of human CYP3A4 using BFC as substrate preincubated for 10 mins followed by enzyme/substrate addition measured after 30 mins by fluorescence assay. The series is classed as ADME.
In series [12] the test system is Mus musculus. As to the kind of experiment: AUCinfinity in athymic CD1 nude mouse at 10 mg/kg, po by LC-MS/MS analysis. It counts as ADME, organism-based, Plasma. To be noted: in vivo. On the set-up: time infinity, dose 10 mg/kg, route oral.
The nature of series [13]: Antitumor activity against human HCT116 cells xenografted in athymic CD1 nude mouse assessed as tumor growth inhibition at 150 mg/kg, po qd administered for 21 days measured 3 times per week during compound dosing relative to vehicle-treated control. It counts as functional. The settings on record: HCT-116, 504 h, read-out: TGI. In a few lines:
as §1

Series [14] can be described thus: Antitumor activity against human HCT116 cells xenografted in nude mouse assessed as tumor growth inhibition at 30 mg/kg, po qd administered for 21 days measured on day 22 relative to vehicle-treated control. The series is classed as functional. To be noted: HCT-116, read-out: TGI.
The target in series [15] is T1, Dual specificity protein kinase TTK. As to the kind of experiment: Inhibition of TTK (unknown origin) using p38 MAPK as substrate by fluorescence assay.

Structures are written as SMILES.

Chain of Aurora kinase B/Inner centromere protein (Q96GD4 whole entry): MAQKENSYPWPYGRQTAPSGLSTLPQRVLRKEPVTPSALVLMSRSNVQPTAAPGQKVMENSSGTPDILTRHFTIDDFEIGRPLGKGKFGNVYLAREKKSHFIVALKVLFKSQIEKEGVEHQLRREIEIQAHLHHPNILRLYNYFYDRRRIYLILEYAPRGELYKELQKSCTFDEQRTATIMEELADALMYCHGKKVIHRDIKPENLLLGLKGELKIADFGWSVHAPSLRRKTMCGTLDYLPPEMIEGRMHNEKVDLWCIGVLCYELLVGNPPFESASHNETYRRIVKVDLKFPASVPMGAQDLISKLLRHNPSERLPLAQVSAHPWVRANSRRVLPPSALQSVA
Chain of Aurora kinase B/Inner centromere protein (Q9NQS7 whole entry, further chain): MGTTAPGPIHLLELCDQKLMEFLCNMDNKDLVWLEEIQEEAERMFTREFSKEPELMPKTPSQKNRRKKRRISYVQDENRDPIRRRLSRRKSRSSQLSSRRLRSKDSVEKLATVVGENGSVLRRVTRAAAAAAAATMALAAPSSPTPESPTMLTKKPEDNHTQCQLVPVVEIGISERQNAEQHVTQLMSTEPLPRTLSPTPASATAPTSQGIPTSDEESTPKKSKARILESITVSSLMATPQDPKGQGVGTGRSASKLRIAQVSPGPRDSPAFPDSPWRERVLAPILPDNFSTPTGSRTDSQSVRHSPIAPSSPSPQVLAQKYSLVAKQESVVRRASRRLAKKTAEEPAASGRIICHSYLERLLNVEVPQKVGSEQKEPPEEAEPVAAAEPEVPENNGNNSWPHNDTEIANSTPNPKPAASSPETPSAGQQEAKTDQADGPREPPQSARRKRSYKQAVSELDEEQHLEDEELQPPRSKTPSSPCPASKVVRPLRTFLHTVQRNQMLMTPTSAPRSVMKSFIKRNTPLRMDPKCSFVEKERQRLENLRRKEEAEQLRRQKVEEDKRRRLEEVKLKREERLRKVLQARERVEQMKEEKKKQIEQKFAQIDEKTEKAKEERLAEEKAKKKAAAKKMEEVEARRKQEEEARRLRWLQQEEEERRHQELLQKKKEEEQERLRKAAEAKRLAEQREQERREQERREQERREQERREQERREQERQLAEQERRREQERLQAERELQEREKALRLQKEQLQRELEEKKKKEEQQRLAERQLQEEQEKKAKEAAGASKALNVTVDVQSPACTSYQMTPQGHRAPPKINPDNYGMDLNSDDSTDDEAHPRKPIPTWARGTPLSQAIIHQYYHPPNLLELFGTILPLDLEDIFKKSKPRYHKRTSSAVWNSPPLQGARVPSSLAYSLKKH
Chain of Cytochrome P450 3A4 (P08684 whole entry): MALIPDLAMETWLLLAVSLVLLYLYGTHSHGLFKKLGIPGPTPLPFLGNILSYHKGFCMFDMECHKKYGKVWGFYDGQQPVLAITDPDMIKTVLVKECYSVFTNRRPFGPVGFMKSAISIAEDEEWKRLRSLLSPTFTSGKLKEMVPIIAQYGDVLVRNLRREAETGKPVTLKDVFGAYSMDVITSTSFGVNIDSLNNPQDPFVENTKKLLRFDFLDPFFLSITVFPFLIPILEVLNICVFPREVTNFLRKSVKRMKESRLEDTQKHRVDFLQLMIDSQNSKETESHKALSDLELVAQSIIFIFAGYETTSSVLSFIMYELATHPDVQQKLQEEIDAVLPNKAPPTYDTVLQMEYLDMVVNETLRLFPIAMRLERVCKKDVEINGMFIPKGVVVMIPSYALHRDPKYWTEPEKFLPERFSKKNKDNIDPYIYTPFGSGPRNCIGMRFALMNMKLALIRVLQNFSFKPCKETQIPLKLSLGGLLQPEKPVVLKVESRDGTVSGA

One may read the AUC(0-inf) as total exposure, with the tail of the curve extrapolated. In general, IC50 refers to the midpoint of a concentration-inhibition curve. Lower therefore signals greater potency. In general, Cmax refers to the peak of the concentration-time curve. The half-life is the time in which the quantity being followed falls by half. Lower therefore signals fast loss. For orientation: GI50 means the concentration that inhibits growth by half. A higher GI50 goes with lower sensitivity of the cells. A word on the clearance: it is the rate of elimination divided by the concentration. Broadly, the bioavailability is dose-corrected exposure relative to a reference, in per cent. A low value points to poor availability. Usually AUC stands for the area under the concentration-time curve, a measure of exposure. Read a high AUC as high exposure. Consider `O=C(N[C@H](c1ccccn1)C1CC1)c1ccc2[nH]nc(-c3ccc(N4[C@H]5CC[C@H]4CC(O)C5)cc3)c2c1` (stereo in doubt; 86), for which the values for the AUC(0-inf) in series [1] and in [2] were 430 ng·h/mL and 360 ng·h/mL, respectively. Besides, the IC50 in series [3] is 0.0016 µM; in [9], 0.79 µM; against Cytochrome P450 3A4 it was 1.7 µM. The same compound had a Cmax in the series with Mus musculus [4] of 800 ng/mL. For the same compound, in [5], the MTD at 504 h turned out to be 150 mg/kg. Moreover, in [6], the half-life was 54 min. For the same compound, the GI50 in the series with MDA-MB-468 stood at 0.09 µM; in [7] it was 0.17 µM. Further, the clearance in series [8] was determined as 46 mL/min/kg. Also, the inhibition in vivo at 100 mg/kg in series [10] was 5%. The bioavailability in series [11] came to 24%. In the series with Mus musculus [12], this compound came in with an AUC of 1600 ng·h/mL. The inhibition in vivo at 150 mg/kg in series [13] is 53%.
For `Cc1cc(N2CCOCC2)ccc1Nc1nc(NC2CCCCC2)c2nc[nH]c2n1`, the inhibition in vivo at 30 mg/kg in series [14] was 49%.
For the compound `CC(C)(O)CNc1cc(NC2CCCCC2)nn2c(-c3ccc(C(=O)NC4CC4)cc3)cnc12`, in series [15], it took 0.013 µM to reach half-maximal inhibition (IC50).
